Activity calls are given as the source filed them. No cut-off for these calls is given here.
Columns and labels:
[1] = Cytotoxicity against human SH-SY5Y cells assessed as cell survival at 100 uM after 24 hrs by MTT assay relative to control; format: cell-based; settings: read-out: Survival
How it was run: (§1)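 SH-SY5Y human neuroblastoma cells seeded at 5 × 10⁴ cells/mL, incubated 24 h at 37 °C, then exposed to compounds at final concentrations of […] for 24 h. MTT added for a further 4 h at 37 °C. Absorbance read at 570 nm and reported as percent viability. Five parallel samples per condition.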

[2] = Cytotoxicity against human SH-SY5Y cells assessed as cell survival at 500 uM after 24 hrs by MTT assay relative to control; format: cell-based; settings: read-out: Survival; how it was run: as §1
[3] = Cytotoxicity against human SH-SY5Y cells assessed as cell survival at 1000 uM after 24 hrs by MTT assay relative to control; format: cell-based; settings: read-out: Survival; how it was run: as §1
Rattus norvegicus [4] = assay: In vivo neurogenic activity in Sprague-Dawley rat neural progenitor cells at 2.2 mg/kg, ip qd pretreated for 28 days followed by BrdU addition at 2 hrs interval for twice on day 29 measured after 24 hrs by BrdU incorporation assay; format: functional, organism-based
How it was run: (§2)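 Male SD rats aged 10 weeks, acclimatized 7 days (11 weeks old at start), dosed ip once daily for 28 days with compound in soybean oil containing 10% ethanol; vehicle group received 10% ethanol in oil. On day 29, BrdU in saline given twice at 100 mg/kg, 2 h apart. Rats sacrificed 24 h after the last BrdU. BrdU+ cells in SGZ-GCL counted by DAB immunostaining of 30 µm cryosections; n = 8; mean ± SEM.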

Rattus norvegicus [5] = assay: (§3) In vivo neurogenic activity in Sprague-Dawley rat neural progenitor cells assessed as differentiation of new born NPCs to mature functional neurons at 20 mg/kg, ip qd preincubated for 28 days followed by BrdU addition at 2 hrs interval for twice on day 29 measured at 28 days post BrdU pulse by NeuN/BrdU double staining based assay relative to control
How it was run: (§4)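 SD male rats, 11 weeks old, were given compound ip daily for 28 days in 10% ethanol/soybean oil. On day 29 they received BrdU 100 mg/kg ip twice, 2 h apart, and were perfused 28 days after the last BrdU. Fixed 30 µm cryosections were co-stained for BrdU and NeuN by fluorescence. BrdU+ cells and the BrdU+NeuN+/BrdU+ fraction were counted against vehicle, mean ± SEM, n = 8.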

Rattus norvegicus [6] = assay: as §3, with “4” for “20”; how it was run: as §4
Rattus norvegicus [7] = assay: as §3, with “2” for “20”; how it was run: as §4
Rattus norvegicus [8] = assay: In vivo neurogenic activity in Sprague-Dawley rat neural progenitor cells at 4 mg/kg, ip qd pretreated for 28 days followed by BrdU addition at 2 hrs interval for twice on day 29 measured after 24 hrs by BrdU incorporation assay relative to control; format: functional; how it was run: as §2
Rattus norvegicus [9] = assay: Downregulation of AKT phosphorylation in Sprague-Dawley rat adult hippocampus at 2.2 to 4 mg/kg, ip qd preincubated for 28 days followed by BrdU addition at 2 hrs interval for twice on day 29 measured at 24 hrs post BrdU pulse by immunoblot assay; format: functional, organism-based; settings: in the assay text read “Upregulation” for “Downregulation”
How it was run: (§5)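 Male SD rats (received at 10 weeks, acclimatized 7 days) were dosed ip once daily for 28 days. The compounds were given in soybean oil with 10% ethanol, and the vehicle group received 10% ethanol in oil. BrdU was given 100 mg/kg twice, 2 h apart, on day 29. Hippocampal tissue was taken 24 h or 28 days later. Lysates were made in RIPA with protease inhibitors and run on 12% SDS-PAGE. Akt, pAkt, ERK1/2 and pERK1/2 were immunoblotted and read by densitometry against GAPDH, normalized to vehicle = 1.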

Rattus norvegicus [10] = assay: Downregulation of ERK phosphorylation in Sprague-Dawley rat adult hippocampus at 2.2 to 4 mg/kg, ip qd preincubated for 28 days followed by BrdU addition at 2 hrs interval for twice on day 29 measured at 24 hrs post BrdU pulse by immunoblot assay; format: functional, organism-based; settings: in the assay text read “Upregulation” for “Downregulation”; how it was run: as §5
Rattus norvegicus [11] = assay: Downregulation of AKT phosphorylation in Sprague-Dawley rat adult hippocampus at 2 to 20 mg/kg, ip qd preincubated for 28 days followed by BrdU addition at 2 hrs interval for twice on day 29 measured at 28 days post BrdU pulse by immunoblot assay; format: functional, organism-based; how it was run: as §5
Rattus norvegicus [12] = assay: In vivo neurogenic activity in Sprague-Dawley rat neural progenitor cells at 2 mg/kg, ip qd preincubated for 28 days followed by BrdU addition at 2 hrs interval for twice on day 29 measured at 28 days post BrdU pulse by BrdU double staining based assay relative to control; format: functional; how it was run: as §4
Rattus norvegicus [13] = assay: Downregulation of ERK phosphorylation in Sprague-Dawley rat adult hippocampus at 2 to 20 mg/kg, ip qd preincubated for 28 days followed by BrdU addition at 2 hrs interval for twice on day 29 measured at 28 days post BrdU pulse by immunoblot assay; format: functional, organism-based; how it was run: as §5
Rattus norvegicus [14] = assay: Effect on AKT expression in Sprague-Dawley rat adult hippocampus at 2.2 to 4 mg/kg, ip qd preincubated for 28 days followed by BrdU addition at 2 hrs interval for twice on day 29 measured at 24 hrs post BrdU pulse by immunoblot assay; format: functional, organism-based; how it was run: as §5
Rattus norvegicus [15] = assay: Effect on ERK expression in Sprague-Dawley rat adult hippocampus at 2.2 to 4 mg/kg, ip qd preincubated for 28 days followed by BrdU addition at 2 hrs interval for twice on day 29 measured at 24 hrs post BrdU pulse by immunoblot assay; format: functional, organism-based; how it was run: as §5
Rattus norvegicus [16] = assay: Effect on AKT expression in Sprague-Dawley rat adult hippocampus at 2 to 20 mg/kg, ip qd preincubated for 28 days followed by BrdU addition at 2 hrs interval for twice on day 29 measured at 28 days post BrdU pulse by immunoblot assay; format: functional, organism-based; how it was run: as §5
Rattus norvegicus [17] = assay: Effect on ERK expression in Sprague-Dawley rat adult hippocampus at 2 to 20 mg/kg, ip qd preincubated for 28 days followed by BrdU addition at 2 hrs interval for twice on day 29 measured at 28 days post BrdU pulse by immunoblot assay; format: functional, organism-based; how it was run: as §5
Rattus norvegicus [18] = assay: In vivo neurogenic activity in Sprague-Dawley rat neural progenitor cells at 0.5 to 4 mg/kg, ip qd pretreated for 28 days followed by BrdU addition at 2 hrs interval for twice on day 29 measured after 24 hrs by BrdU incorporation assay; format: functional, organism-based
How it was run: (§6)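 Eleven-week-old SD male rats were dosed ip daily for 28 days in soybean oil with 10% ethanol, against a vehicle control. On day 29 BrdU 100 mg/kg was given twice, 2 h apart, and rats were sacrificed 24 h later. Sections were treated with HCl denaturation, BrdU antibody at 1:500 at 4 °C overnight and DAB detection. BrdU+ cells in the SGZ-GCL were counted, mean ± SEM, n = 8.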

Rattus norvegicus [19] = assay: In vivo neurogenic activity in Sprague-Dawley rat neural progenitor cells at 0.5 mg/kg, ip qd pretreated for 28 days followed by BrdU addition at 2 hrs interval for twice on day 29 measured after 24 hrs by BrdU incorporation assay; format: functional, organism-based; how it was run: as §6
Rattus norvegicus [20] = assay: In vivo neurogenic activity in Sprague-Dawley rat adult hippocampal at 0.05 mg/kg, ip qd preincubated for 28 days followed by BrdU addition at 2 hrs interval for twice at day 29 measured at 28 days post last dose by NeuN/BrdU double staining based immunohistochemistry assay relative to control; format: functional; how it was run: as §4
Rattus norvegicus [21] = assay: In vivo neurogenic activity in Sprague-Dawley rat adult hippocampal at 0.5 mg/kg, ip qd preincubated for 28 days followed by BrdU addition at 2 hrs interval for twice at day 29 measured at 28 days post last dose by NeuN/BrdU double staining based immunohistochemistry assay relative to control; format: functional; how it was run: as §4
Rattus norvegicus [22] = assay: Downregulation of AKT phosphorylation in Sprague-Dawley rat adult hippocampus at 0.5 to 4 mg/kg, ip qd preincubated for 28 days followed by BrdU addition at 2 hrs interval for twice on day 29 measured at 24 hrs post BrdU pulse by immunoblot assay; format: functional, organism-based; settings: in the assay text read “Upregulation” for “Downregulation”; how it was run: as §5
Rattus norvegicus [23] = assay: Downregulation of ERK phosphorylation in Sprague-Dawley rat adult hippocampus at 0.5 to 4 mg/kg, ip qd preincubated for 28 days followed by BrdU addition at 2 hrs interval for twice on day 29 measured at 24 hrs post BrdU pulse by immunoblot assay; format: functional, organism-based; settings: in the assay text read “Upregulation” for “Downregulation”; how it was run: as §5
Rattus norvegicus [24] = assay: Downregulation of AKT phosphorylation in Sprague-Dawley rat adult hippocampus at 0.05 to 0.5 mg/kg, ip qd preincubated for 28 days followed by BrdU addition at 2 hrs interval for twice on day 29 measured at 28 days post BrdU pulse by immunoblot assay; format: functional, organism-based; how it was run: as §5
Rattus norvegicus [25] = assay: Downregulation of ERK phosphorylation in Sprague-Dawley rat adult hippocampus at 0.05 to 0.5 mg/kg, ip qd preincubated for 28 days followed by BrdU addition at 2 hrs interval for twice on day 29 measured at 28 days post BrdU pulse by immunoblot assay; format: functional, organism-based; how it was run: as §5
Rattus norvegicus [26] = assay: Effect on AKT expression in Sprague-Dawley rat adult hippocampus at 0.5 to 4 mg/kg, ip qd preincubated for 28 days followed by BrdU addition at 2 hrs interval for twice on day 29 measured at 24 hrs post BrdU pulse by immunoblot assay; format: functional, organism-based; how it was run: as §5
Rattus norvegicus [27] = assay: Effect on ERK expression in Sprague-Dawley rat adult hippocampus at 0.5 to 4 mg/kg, ip qd preincubated for 28 days followed by BrdU addition at 2 hrs interval for twice on day 29 measured at 24 hrs post BrdU pulse by immunoblot assay; format: functional, organism-based; how it was run: as §5
Rattus norvegicus [28] = assay: Effect on AKT expression in Sprague-Dawley rat adult hippocampus at 0.05 to 0.5 mg/kg, ip qd preincubated for 28 days followed by BrdU addition at 2 hrs interval for twice on day 29 measured at 28 days post BrdU pulse by immunoblot assay; format: functional, organism-based; how it was run: as §5
Rattus norvegicus [29] = assay: Effect on ERK expression in Sprague-Dawley rat adult hippocampus at 0.05 to 0.5 mg/kg, ip qd preincubated for 28 days followed by BrdU addition at 2 hrs interval for twice on day 29 measured at 28 days post BrdU pulse by immunoblot assay; format: functional, organism-based; how it was run: as §5
[30] = Drug uptake in mouse brain at 20 mg/kg, po via gavage by HPLC-MS/MS analysis; format: ADME, organism-based; settings: in vivo, read-out: Drug uptake

SMILES | viability at 24 h, 100 µM [1] [%] | viability at 24 h, 500 µM [2] [%] | viability at 24 h, 1000 µM [3] [%] | Activity (Rattus norvegicus [4]) | also measured
CC(=O)Nc1ccc(/C=C/c2ccc3c(c2)OCO3)cc1 | 97 | 91.9 | 80.4 | Active | fold change (FC) (Rattus norvegicus [5]): 2.3; fold change (FC) (Rattus norvegicus [6]): 3.1; fold change (FC) (Rattus norvegicus [7]): 4.6; Activity (Rattus norvegicus [8]): Active; Activity (Rattus norvegicus [9]): Active; Activity (Rattus norvegicus [10]): Active; Activity (Rattus norvegicus [11]): Active; fold change (FC) (Rattus norvegicus [12]): 4.2; Activity (Rattus norvegicus [13]): Active; Activity (Rattus norvegicus [14]): Active; Activity (Rattus norvegicus [15]): Active; Activity (Rattus norvegicus [16]): Active; Activity (Rattus norvegicus [17]): Active
CC(C)C(=O)Nc1ccc(/C=C/c2ccc3c(c2)OCO3)cc1 | 50.9 | 48.4 | 42 |  | fold change (FC) (Rattus norvegicus [8]): 2.2 - 3.5; Activity (Rattus norvegicus [18]): Active
CC(=O)Oc1ccc(/C=C/c2ccc3c(c2)OCO3)cc1 | 84.5 | 21.3 | 17.8 | inactive | 
Oc1ccc(/C=C/c2ccc3c(c2)OCO3)cc1 | 39.5 | 20.1 | 14.4 | inactive | 
CC(=O)Nc1ccc(CCc2ccc3c(c2)OCO3)cc1 | 90.3 | 79.4 | 68.8 | inactive | 
O=C(Nc1ccc(/C=C/c2ccc3c(c2)OCO3)cc1)C1CC1 | 98.9 | 97.3 | 85.3 |  | fold change (FC) (Rattus norvegicus [8]): 2.2 - 3.5; Activity (Rattus norvegicus [18]): Active
CS(=O)(=O)Nc1ccc(/C=C/c2ccc3c(c2)OCO3)cc1 | 72.5 | 68.9 | 62.3 |  | fold change (FC) (Rattus norvegicus [8]): 2.2 - 3.5; Activity (Rattus norvegicus [18]): Active
COc1cc(/C=C/c2ccc(OC(C)=O)cc2)cc(OC)c1 | 6.48 | 13.9 | 6.75 |  | Activity (Rattus norvegicus [8]): Active; Activity (Rattus norvegicus [19]): inactive
COc1ccc(/C=C/c2ccc(NC(C)=O)cc2)cc1OC | 68 | 56.5 | 31.3 | inactive | 
O=C(Nc1ccc(/C=C/c2ccc3c(c2)OCO3)cc1)c1ccccc1 | 98.6 | 99.3 | 85 |  | fold change (FC) (Rattus norvegicus [8]): 2.2 - 3.5; Activity (Rattus norvegicus [18]): Active; fold change (FC) (Rattus norvegicus [20]): 1.6; fold change (FC) (Rattus norvegicus [21]): 3.2; Activity (Rattus norvegicus [22]): Active; Activity (Rattus norvegicus [23]): Active; Activity (Rattus norvegicus [24]): Active; Activity (Rattus norvegicus [25]): Active; Activity (Rattus norvegicus [26]): Active; Activity (Rattus norvegicus [27]): Active; Activity (Rattus norvegicus [28]): Active; Activity (Rattus norvegicus [29]): Active
COc1cccc(NCC(F)Cn2c3ccc(Br)cc3c3cc(Br)ccc32)c1 (stereo not given) |  |  |  |  | concentration [30]: 900 nM
COc1ccc(/C=C/c2ccc(NC(C)=O)cc2)cc1 | 70 | 52.2 | 40.7 | inactive | 
COc1ccc(OCC#Cc2ccc3c(c2)OCO3)cc1 | 44.1 | 79.7 | 36.3 | Active | 
CCC(=O)Nc1ccc(/C=C/c2ccc3c(c2)OCO3)cc1 | 85.9 | 80.6 | 61.5 | Active | 
CC(=O)Nc1cccc(C#Cc2ccc3c(c2)OCO3)c1 | 70.6 | 62.9 | 55.3 | inactive | 

Reference: ChEMBL document CHEMBL4138103, “Discovery of efficient stimulators for adult hippocampal neurogenesis based on scaffolds in dragon's blood” (Eur J Med Chem, 2017)
